The source of these data is ChEMBL document CHEMBL1144233 (Bioorg Med Chem Lett, 2008).

For assay [1], the target named is Metabotropic glutamate receptor 1 (Rattus norvegicus, UniProt P23385). In words: (§1) Antagonist activity at rat mGluR1 expressed in Syrian golden hamster BHK cells assessed as […] of glutamate-induced calcium flux by fluorescence assay. Type of assay: functional, cell-based. For orientation: Calcium assays in cells follow changes in intracellular calcium, usually with a dye or a luminescent sensor.

Assay [2] has as its target T1, Metabotropic glutamate receptor 4 (Homo sapiens, UniProt Q14833). Kind of assay: Activity at human mGluR4 expressed in CHO coexpressing Gqi5 assessed as potentiation of glutamate-induced calcium flux by fluorescence assay. Format: functional. The method, boiled down:
(§2)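 CHO cells stably co-expressing human mGluR4 and chimeric Gqi5, plated 30,000 cells/well in assay medium (DMEM, 10% dialyzed FBS, 20 mM HEPES) and grown overnight at 37 °C, 5% CO₂. Loaded with 1 µM Fluo-4AM in HBSS/20 mM HEPES/2.5 mM probenecid for 45 min at 37 °C.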
Target sequence in this assay (Q14833 whole entry): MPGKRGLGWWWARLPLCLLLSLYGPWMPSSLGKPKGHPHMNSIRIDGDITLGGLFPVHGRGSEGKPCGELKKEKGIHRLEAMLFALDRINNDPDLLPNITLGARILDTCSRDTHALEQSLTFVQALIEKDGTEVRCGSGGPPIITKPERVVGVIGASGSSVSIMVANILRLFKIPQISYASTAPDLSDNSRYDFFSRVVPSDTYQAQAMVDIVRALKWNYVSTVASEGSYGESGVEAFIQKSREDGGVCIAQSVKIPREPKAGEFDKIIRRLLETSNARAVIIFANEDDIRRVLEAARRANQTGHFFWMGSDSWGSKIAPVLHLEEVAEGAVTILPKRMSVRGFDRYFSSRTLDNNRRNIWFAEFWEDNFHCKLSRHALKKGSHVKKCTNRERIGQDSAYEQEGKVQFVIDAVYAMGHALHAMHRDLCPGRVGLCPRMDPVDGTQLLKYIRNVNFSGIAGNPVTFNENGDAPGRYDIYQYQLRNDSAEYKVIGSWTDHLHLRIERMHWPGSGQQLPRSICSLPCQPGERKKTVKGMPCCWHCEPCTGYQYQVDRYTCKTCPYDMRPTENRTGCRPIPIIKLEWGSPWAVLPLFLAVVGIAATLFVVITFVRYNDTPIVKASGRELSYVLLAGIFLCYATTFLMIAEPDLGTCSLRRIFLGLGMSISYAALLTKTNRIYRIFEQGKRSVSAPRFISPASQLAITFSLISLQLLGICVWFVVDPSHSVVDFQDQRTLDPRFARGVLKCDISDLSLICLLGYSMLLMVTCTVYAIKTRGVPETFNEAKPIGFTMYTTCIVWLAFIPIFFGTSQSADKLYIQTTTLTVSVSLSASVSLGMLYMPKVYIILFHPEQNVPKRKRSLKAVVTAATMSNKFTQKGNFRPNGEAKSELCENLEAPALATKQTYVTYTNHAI

Assay [3] concerns the target T1, Metabotropic glutamate receptor 4. Kind of assay: Activity at human mGluR4 expressed in CHO coexpressing Gqi5 assessed as potentiation of calcium flux by fluorescence assay in absence of glutamate. Type of assay: functional. The method, boiled down: as §2
Target sequence in this assay (Q14833 whole entry): as above
For assay [4] the target is unchanged. Kind of assay: Activity at human mGluR4 expressed in CHO cells assessed as fold potentiation of glutamate-induced calcium flux at 30 uM by fluorescence assay relative to control.
Target sequence in this assay (Q14833 whole entry, looked up): as the sequence (Q14833 whole entry) above
In assay [5] the target is Metabotropic glutamate receptor 1 (Rattus norvegicus) (UniProt P23385). The assay is described as §1. The arrangement: scale not given: the % may be the effect or the level left. Format: functional, cell-based.

The source made the active and inactive calls. No cut-off for these calls is given here.

Metabotropic glutamate receptor 1 (Rattus norvegicus), sequence (P23385 19-1199 limits assumed): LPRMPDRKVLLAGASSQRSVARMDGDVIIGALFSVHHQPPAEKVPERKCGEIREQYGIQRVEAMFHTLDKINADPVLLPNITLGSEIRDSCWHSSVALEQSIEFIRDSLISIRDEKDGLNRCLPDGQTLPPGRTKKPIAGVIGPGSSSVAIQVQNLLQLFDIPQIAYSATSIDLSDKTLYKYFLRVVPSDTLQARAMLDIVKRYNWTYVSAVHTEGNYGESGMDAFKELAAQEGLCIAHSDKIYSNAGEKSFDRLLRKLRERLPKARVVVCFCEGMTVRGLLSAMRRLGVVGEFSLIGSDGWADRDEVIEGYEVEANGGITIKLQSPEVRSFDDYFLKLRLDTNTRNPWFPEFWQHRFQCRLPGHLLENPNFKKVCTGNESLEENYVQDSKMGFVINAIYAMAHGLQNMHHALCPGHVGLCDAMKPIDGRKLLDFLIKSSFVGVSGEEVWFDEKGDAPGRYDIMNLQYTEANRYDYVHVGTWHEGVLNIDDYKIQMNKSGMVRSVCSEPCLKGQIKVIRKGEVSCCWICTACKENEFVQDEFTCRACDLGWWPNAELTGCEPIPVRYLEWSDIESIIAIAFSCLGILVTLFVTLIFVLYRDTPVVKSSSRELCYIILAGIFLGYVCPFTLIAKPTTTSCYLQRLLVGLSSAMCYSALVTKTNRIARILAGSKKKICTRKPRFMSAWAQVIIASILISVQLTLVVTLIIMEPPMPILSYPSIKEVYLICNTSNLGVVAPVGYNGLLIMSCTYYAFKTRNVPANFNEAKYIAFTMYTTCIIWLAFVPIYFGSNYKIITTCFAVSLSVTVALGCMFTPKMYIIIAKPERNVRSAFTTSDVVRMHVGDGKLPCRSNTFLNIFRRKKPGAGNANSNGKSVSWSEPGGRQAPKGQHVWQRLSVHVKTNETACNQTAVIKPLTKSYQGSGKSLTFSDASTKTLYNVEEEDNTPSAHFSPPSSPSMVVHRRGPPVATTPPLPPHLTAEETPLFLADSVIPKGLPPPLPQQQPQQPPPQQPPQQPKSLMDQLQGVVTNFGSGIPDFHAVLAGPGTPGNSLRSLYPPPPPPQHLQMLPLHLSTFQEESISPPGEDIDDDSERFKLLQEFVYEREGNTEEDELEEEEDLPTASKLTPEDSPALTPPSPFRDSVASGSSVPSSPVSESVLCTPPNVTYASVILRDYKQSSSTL
Metabotropic glutamate receptor 1, sequence (P23385 whole entry): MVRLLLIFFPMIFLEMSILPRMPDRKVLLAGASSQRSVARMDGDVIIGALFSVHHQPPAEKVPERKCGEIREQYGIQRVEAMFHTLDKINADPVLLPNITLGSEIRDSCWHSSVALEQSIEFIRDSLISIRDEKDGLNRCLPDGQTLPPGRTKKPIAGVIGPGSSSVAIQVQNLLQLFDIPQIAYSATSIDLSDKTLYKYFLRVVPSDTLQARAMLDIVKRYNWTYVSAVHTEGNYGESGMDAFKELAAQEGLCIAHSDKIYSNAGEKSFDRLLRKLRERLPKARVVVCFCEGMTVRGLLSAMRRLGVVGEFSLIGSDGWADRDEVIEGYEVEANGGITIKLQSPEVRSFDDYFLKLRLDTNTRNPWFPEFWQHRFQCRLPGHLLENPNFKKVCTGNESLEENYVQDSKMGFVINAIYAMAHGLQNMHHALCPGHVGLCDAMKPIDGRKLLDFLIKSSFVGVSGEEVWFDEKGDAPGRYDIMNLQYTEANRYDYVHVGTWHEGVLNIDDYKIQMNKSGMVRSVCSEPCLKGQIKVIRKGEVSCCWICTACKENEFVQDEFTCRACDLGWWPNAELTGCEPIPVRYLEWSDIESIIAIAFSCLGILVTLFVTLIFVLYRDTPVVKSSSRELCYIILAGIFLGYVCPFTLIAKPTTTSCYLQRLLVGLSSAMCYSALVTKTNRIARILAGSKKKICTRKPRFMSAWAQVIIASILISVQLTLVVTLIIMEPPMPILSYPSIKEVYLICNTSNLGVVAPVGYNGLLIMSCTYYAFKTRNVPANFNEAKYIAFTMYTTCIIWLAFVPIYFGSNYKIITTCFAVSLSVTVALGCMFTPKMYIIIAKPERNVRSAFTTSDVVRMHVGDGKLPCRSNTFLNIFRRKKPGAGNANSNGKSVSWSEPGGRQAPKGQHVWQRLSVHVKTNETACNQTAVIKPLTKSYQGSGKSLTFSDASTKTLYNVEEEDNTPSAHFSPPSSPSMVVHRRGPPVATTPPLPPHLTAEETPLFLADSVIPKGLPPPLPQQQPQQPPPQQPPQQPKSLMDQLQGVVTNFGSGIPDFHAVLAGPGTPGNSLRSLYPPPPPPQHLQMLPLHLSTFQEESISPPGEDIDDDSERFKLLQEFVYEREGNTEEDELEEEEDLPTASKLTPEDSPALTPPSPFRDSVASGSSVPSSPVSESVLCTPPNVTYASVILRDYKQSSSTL

`Cc1ccc(-n2ncc3c(N4CCCC(C)C4)ncnc32)c(C)c1` (centres undefined): the IC50 in assay [1] turned out to be 2.6 µM. Moreover, the EC50 in assay [2] worked out at 4.6 µM. Besides, in assay [3], the outcome was inactive. For the same molecule, the fold change (FC) in assay [4] came to 11.8.

As for `Cc1ccc(-n2ncc3c(N4CC(C)OC(C)C4)ncnc32)c(C)c1` (centres undefined), the fold change (FC) in assay [4] was 3.5.

Turning to `CC1CCCN(c2ncnc3c2cnn3-c2ccccc2Cl)C1` (centres undefined), in assay [4], the fold change (FC) was 2.7.

On to `Cc1ccc(-n2ncc3c(N4CCCC(C(F)(F)F)C4)ncnc32)c(C)c1` (centres undefined), for which the fold change (FC) in assay [4] amounted to 9.9.

Take `Cc1ccc(-n2ncc3c(N4CCC(n5c(=O)[nH]c6ccccc65)CC4)ncnc32)c(C)c1`: the fold change (FC) in assay [4] turned out to be 2.4.

With `O=C(Nc1ccccc1)[C@]12C[C@H]1/C(=N\O)c1ccccc1O2`, the Activity in assay [5] was 30%.

Broadly, the IC50 is the concentration that inhibits the measured activity by half. A word on the EC50: it is the midpoint of the concentration-response curve.
